# In ChEMBL document CHEMBL4346684, “Synthesis and structure-bactericidal activity relationships of non-ketolides: 9-Oxime clarithromycin 11,12-cyclic carbonate featured with three-to eight-atom-length spacers at 3-OH” (Eur J Med Chem, 2019):
# Tests used:
# Type in all cases: functional
# Streptococcus pneumoniae [1] = experiment: Antimicrobial activity against erythromycin-susceptible Streptococcus pneumoniae ATCC 49619 incubated in CAMHB medium for 20 to 24 hrs by two-fold microbroth dilution method
# Staphylococcus aureus [2] = experiment: Antimicrobial activity against inducibly erythromycin-resistant Staphylococcus aureus PU32 expressing i-ermA incubated in CAMHB medium for 20 hrs by two-fold microbroth dilution method; conditions: PU32, 20 h
# In short: (§1)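 Purified fresh Staphylococcus isolate at about 5×10^5 CFU/ml final in CAMHB, 35 °C for 20 h. […] Each run included ATCC strains and reference antibiotics as QC, plus an antibiotic-free growth control.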
# Staphylococcus aureus [3] = experiment: Antimicrobial activity against constitutively erythromycin resistant Staphylococcus aureus PU20 expressing c-ermC incubated in CAMHB medium for 20 hrs by two-fold microbroth dilution method; conditions: PU20, 20 h; in short: as §1
# Staphylococcus aureus [4] = experiment: Antimicrobial activity against inducibly erythromycin resistant Staphylococcus aureus PU64 expressing i-ermA incubated in CAMHB medium for 20 hrs by two-fold microbroth dilution method; conditions: PU64, 20 h; in short: as §1
# Staphylococcus aureus [5] = experiment: Antimicrobial activity against erythromycin-susceptible Staphylococcus aureus ATCC 29213 incubated in CAMHB medium for 20 hrs by two-fold microbroth dilution method; conditions: ATCC 29213, 20 h
# In short: (§2)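 Clinical isolates and ATCC strains, purified by plate activation and used fresh; inoculum about 5×10^5 CFU/ml final. Grown in CAMHB at 35 °C for 20 h.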
# Streptococcus pneumoniae [6] = experiment: Antimicrobial activity against mef-encoded erythromycin resistant Streptococcus pneumoniae PU09 incubated in CAMHB medium for 20 to 24 hrs by two-fold microbroth dilution method
# Streptococcus pyogenes [7] = experiment: Antimicrobial activity against constitutively erythromycin resistant Streptococcus pyogenes A2 expressing c-erm incubated in CAMHB medium for 20 to 24 hrs by two-fold microbroth dilution method
# In short: (§3)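 Purified fresh Streptococcus isolate at about 5×10^5 CFU/ml final in CAMHB with 5% horse serum, 35 °C for 20–24 h. […] Each run included ATCC strains and reference antibiotics as QC, plus an antibiotic-free growth control.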
# Streptococcus pneumoniae [8] = experiment: Antimicrobial activity against constitutively erythromycin resistant Streptococcus pneumoniae PU27 expressing c-erm incubated in CAMHB medium for 20 to 24 hrs by two-fold microbroth dilution method; in short: as §3
# [9] = test system: Staphylococcus epidermidis; experiment: Antimicrobial activity against Staphylococcus epidermidis E1 incubated in CAMHB medium for 20 hrs by two-fold microbroth dilution method; conditions: E1, 20 h; in short: as §2
# Streptococcus pyogenes [10] = experiment: Antimicrobial activity against erythromycin-susceptible Streptococcus pyogenes A3 incubated in CAMHB medium for 20 to 24 hrs by two-fold microbroth dilution method
# Staphylococcus aureus [11] = experiment: Antimicrobial activity against constitutively erythromycin resistant and methicillin resistant Staphylococcus aureus PU20 expressing c-ermC incubated in CAMHB medium for 20 hrs by two-fold microbroth dilution method; conditions: PU20, 20 h
# In short: (§4)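 Purified fresh Staphylococcus isolate at about 5×10^5 CFU/ml final in CAMHB, 35 °C for 20 h. Each run included ATCC strains and reference antibiotics as QC, plus an antibiotic-free growth control.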
# Haemophilus influenzae [12] = experiment: Antimicrobial activity against azithromycin-susceptible Haemophilus influenzae ATCC 49247 incubated in HTM broth medium for 20 to 24 hrs by two-fold microbroth dilution method
# Haemophilus influenzae [13] = experiment: Bactericidal activity against azithromycin-susceptible Haemophilus influenzae ATCC 49247 assessed as reduction in colony formation incubated in HTM broth medium for 20 to 24 hrs followed by 24 hrs subculturing in the medium without test compound
# Streptococcus pneumoniae [14] = experiment: Bactericidal activity against erythromycin-susceptible Streptococcus pneumoniae ATCC 49619 assessed as reduction in colony formation incubated in CAMHB medium for 20 to 24 hrs followed by 24 hrs subculturing in the medium without test compound
# Streptococcus pneumoniae [15] = experiment: Ratio of MBC to MIC for erythromycin-susceptible Streptococcus pneumoniae ATCC 49619
# Streptococcus pyogenes [16] = experiment: Ratio of MBC to MIC for inducibly erythromycin resistant Streptococcus pyogenes 01-968 expressing i-ermA
# Streptococcus pyogenes [17] = experiment: Bactericidal activity against inducibly erythromycin resistant Streptococcus pyogenes 01-968 expressing i-ermA assessed as reduction in colony formation incubated in CAMHB medium for 20 to 24 hrs followed by 24 hrs subculturing in the medium without test compound
# Staphylococcus aureus [18] = experiment: Antimicrobial activity against inducibly erythromycin-resistant and methicillin resistant Staphylococcus aureus PU32 expressing i-ermA incubated in CAMHB medium for 20 hrs by two-fold microbroth dilution method; conditions: PU32, 20 h; in short: as §4
# Haemophilus influenzae [19] = experiment: Ratio of MBC to MIC for azithromycin-susceptible Haemophilus influenzae ATCC 49247
# Staphylococcus aureus [20] = experiment: Bactericidal activity against inducibly erythromycin-resistant and methicillin resistant Staphylococcus aureus PU32 expressing i-ermA assessed as reduction in colony formation incubated in CAMHB medium for 20 hrs followed by 24 hrs subculturing in the medium without test compound
# Streptococcus pneumoniae [21] = experiment: Ratio of MBC to MIC for mef-encoded erythromycin resistant Streptococcus pneumoniae PU09
# Streptococcus pneumoniae [22] = experiment: Bactericidal activity against mef-encoded erythromycin resistant Streptococcus pneumoniae PU09 assessed as reduction in colony formation incubated in CAMHB medium for 20 to 24 hrs followed by 24 hrs subculturing in the medium without test compound
# Streptococcus pyogenes [23] = experiment: Antimicrobial activity against inducibly erythromycin resistant Streptococcus pyogenes 01-968 expressing i-ermA incubated in CAMHB medium for 20 to 24 hrs by two-fold microbroth dilution method
# Staphylococcus aureus [24] = experiment: Bactericidal activity against constitutively erythromycin resistant and methicillin-resistant Staphylococcus aureus PU20 expressing c-ermC assessed as reduction in colony formation incubated in CAMHB medium for 20 hrs followed by 24 hrs subculturing in the medium without test compound
Structure (SMILES),MIC (Streptococcus pneumoniae [1]),MIC (Staphylococcus aureus [2]),MIC (Staphylococcus aureus [3]),MIC (Staphylococcus aureus [4]),MIC (Staphylococcus aureus [5]),MIC (Streptococcus pneumoniae [6]),MIC (Streptococcus pyogenes [7]),MIC (Streptococcus pneumoniae [8]),MIC [9],MIC (Streptococcus pyogenes [10]),MIC (Haemophilus influenzae [12]),MBC (Haemophilus influenzae [13]),MBC (Streptococcus pneumoniae [14]),Ratio (Streptococcus pneumoniae [15]),Ratio (Haemophilus influenzae [19]),MBC (Streptococcus pneumoniae [22]),further results
C=CCO/N=C1\[C@H](C)C[C@@](C)(OC)[C@H](O[C@@H]2O[C@H](C)C[C@H](N(C)C)[C@H]2O)[C@@H](C)[C@H](OCC#Cc2ccc(N)cn2)[C@@H](C)C(=O)O[C@H](CC)[C@@]2(C)OC(=O)O[C@@H]2[C@H]1C,4 µg/mL,128 µg/mL,> 256 µg/mL,> 256 µg/mL,64 µg/mL,8 µg/mL,128 µg/mL,64 µg/mL,> 256 µg/mL,4 µg/mL,–,–,–,–,–,–,–
CC[C@H]1OC(=O)[C@H](C)[C@@H](OC(=O)CCNCCNc2cc3c(=O)c(C(=O)O)cn(C4CC4)c3cc2Cl)[C@H](C)[C@@H](O[C@@H]2O[C@H](C)C[C@H](N(C)C)[C@H]2O)[C@](C)(OC)C[C@@H](C)/C(=N\OC)[C@H](C)[C@H]2OC(=O)O[C@@]21C,2 µg/mL,–,–,–,–,8 µg/mL,–,–,–,–,128 µg/mL,128 µg/mL,4 µg/mL,2,1,8 µg/mL,MIC (Staphylococcus aureus [11]): > 256 µg/mL; Ratio (Streptococcus pyogenes [16]): 2; MBC (Streptococcus pyogenes [17]): 32 µg/mL; MIC (Staphylococcus aureus [18]): 256 µg/mL; MBC (Staphylococcus aureus [20]): > 256 µg/mL; Ratio (Streptococcus pneumoniae [21]): 1; MIC (Streptococcus pyogenes [23]): 16 µg/mL
C=CCO/N=C1\[C@H](C)C[C@@](C)(OC)[C@H](O[C@@H]2O[C@H](C)C[C@H](N(C)C)[C@H]2O)[C@@H](C)[C@H](OCC#Cc2cncc(N)c2)[C@@H](C)C(=O)O[C@H](CC)[C@@]2(C)OC(=O)O[C@@H]2[C@H]1C,4 µg/mL,256 µg/mL,256 µg/mL,128 µg/mL,64 µg/mL,8 µg/mL,128 µg/mL,128 µg/mL,256 µg/mL,4 µg/mL,–,–,–,–,–,–,–
C=CCO/N=C1\[C@H](C)C[C@@](C)(OC)[C@H](O[C@@H]2O[C@H](C)C[C@H](N(C)C)[C@H]2O)[C@@H](C)[C@H](OCC#Cc2cncc(C#N)c2)[C@@H](C)C(=O)O[C@H](CC)[C@@]2(C)OC(=O)O[C@@H]2[C@H]1C,4 µg/mL,128 µg/mL,128 µg/mL,128 µg/mL,64 µg/mL,8 µg/mL,128 µg/mL,64 µg/mL,256 µg/mL,4 µg/mL,–,–,–,–,–,–,–
CC[C@H]1OC(=O)[C@H](C)[C@@H](OC(=O)CCNC/C=C/c2cccnc2)[C@H](C)[C@@H](O[C@@H]2O[C@H](C)C[C@H](N(C)C)[C@H]2O)[C@](C)(OC)C[C@@H](C)/C(=N\OC)[C@H](C)[C@H]2OC(=O)O[C@@]21C,1 µg/mL,–,–,–,–,2 µg/mL,–,–,–,–,256 µg/mL,256 µg/mL,2 µg/mL,2,1,2 µg/mL,MIC (Staphylococcus aureus [11]): > 256 µg/mL; Ratio (Streptococcus pyogenes [16]): >8; MBC (Streptococcus pyogenes [17]): > 64 µg/mL; MIC (Staphylococcus aureus [18]): 128 µg/mL; MBC (Staphylococcus aureus [20]): > 256 µg/mL; Ratio (Streptococcus pneumoniae [21]): 1; MIC (Streptococcus pyogenes [23]): 8 µg/mL
C=CCO/N=C1\[C@H](C)C[C@@](C)(OC)[C@H](O[C@@H]2O[C@H](C)C[C@H](N(C)C)[C@H]2O)[C@@H](C)[C@H](OCC#Cc2cccc(N)n2)[C@@H](C)C(=O)O[C@H](CC)[C@@]2(C)OC(=O)O[C@@H]2[C@H]1C,4 µg/mL,256 µg/mL,256 µg/mL,128 µg/mL,64 µg/mL,4 µg/mL,64 µg/mL,64 µg/mL,256 µg/mL,4 µg/mL,–,–,–,–,–,–,–
CC[C@H]1OC(=O)[C@H](C)[C@@H](OC(=O)NCCCc2cncc(N)c2)[C@H](C)[C@@H](O[C@@H]2O[C@H](C)C[C@H](N(C)C)[C@H]2O)[C@](C)(OC)C[C@@H](C)/C(=N\OC)[C@H](C)[C@H]2OC(=O)O[C@@]21C,0.25 µg/mL,–,–,–,–,4 µg/mL,–,–,–,–,256 µg/mL,256 µg/mL,0.5 µg/mL,2,1,8 µg/mL,–
C=CCO/N=C1\[C@H](C)C[C@@](C)(OC)[C@H](O[C@@H]2O[C@H](C)C[C@H](N(C)C)[C@H]2O)[C@@H](C)[C@H](OCC#Cc2ccc(N)nc2)[C@@H](C)C(=O)O[C@H](CC)[C@@]2(C)OC(=O)O[C@@H]2[C@H]1C,2 µg/mL,256 µg/mL,256 µg/mL,256 µg/mL,32 µg/mL,4 µg/mL,64 µg/mL,64 µg/mL,256 µg/mL,4 µg/mL,–,–,–,–,–,–,–
CC[C@H]1OC(=O)[C@H](C)[C@@H](O[C@H]2C[C@@](C)(OC)[C@@H](O)[C@H](C)O2)[C@H](C)[C@@H](O[C@@H]2O[C@H](C)C[C@H](N(C)C)[C@H]2O)[C@](C)(O)C[C@@H](C)CN(C)[C@H](C)[C@@H](O)[C@]1(C)O [AZITHROMYCIN],0.25 µg/mL,> 256 µg/mL,> 256 µg/mL,> 256 µg/mL,2 µg/mL,16 µg/mL,128 µg/mL,64 µg/mL,> 256 µg/mL,0.25 µg/mL,–,–,–,–,–,–,–
C=CCO/N=C1\[C@H](C)C[C@@](C)(OC)[C@H](O[C@@H]2O[C@H](C)C[C@H](N(C)C)[C@H]2O)[C@@H](C)[C@H](OCC#Cc2ccnc(N)c2)[C@@H](C)C(=O)O[C@H](CC)[C@@]2(C)OC(=O)O[C@@H]2[C@H]1C,4 µg/mL,256 µg/mL,256 µg/mL,256 µg/mL,64 µg/mL,8 µg/mL,128 µg/mL,64 µg/mL,256 µg/mL,4 µg/mL,–,–,–,–,–,–,–
CC[C@H]1OC(=O)[C@H](C)[C@@H](OC(=O)CCNCCCc2ccc3c(c2)c(=O)c(C(=O)O)cn3C2CC2)[C@H](C)[C@@H](O[C@@H]2O[C@H](C)C[C@H](N(C)C)[C@H]2O)[C@](C)(OC)C[C@@H](C)/C(=N\OC)[C@H](C)[C@H]2OC(=O)O[C@@]21C,0.5 µg/mL,–,–,–,–,4 µg/mL,–,–,–,–,128 µg/mL,256 µg/mL,1 µg/mL,2,2,4 µg/mL,MIC (Staphylococcus aureus [11]): 128 µg/mL; Ratio (Streptococcus pyogenes [16]): 1; MBC (Streptococcus pyogenes [17]): 32 µg/mL; MIC (Staphylococcus aureus [18]): 128 µg/mL; MBC (Staphylococcus aureus [20]): > 256 µg/mL; Ratio (Streptococcus pneumoniae [21]): 1; MBC (Staphylococcus aureus [24]): > 256 µg/mL; MIC (Streptococcus pyogenes [23]): 32 µg/mL
C=CCO/N=C1\[C@H](C)C[C@@](C)(OC)[C@H](O[C@@H]2O[C@H](C)C[C@H](N(C)C)[C@H]2O)[C@@H](C)[C@H](OCC#Cc2cccnc2N)[C@@H](C)C(=O)O[C@H](CC)[C@@]2(C)OC(=O)O[C@@H]2[C@H]1C,4 µg/mL,256 µg/mL,256 µg/mL,64 µg/mL,64 µg/mL,8 µg/mL,64 µg/mL,32 µg/mL,256 µg/mL,4 µg/mL,–,–,–,–,–,–,–
C=CCO/N=C1\[C@H](C)C[C@@](C)(OC)[C@H](O[C@@H]2O[C@H](C)C[C@H](N(C)C)[C@H]2O)[C@@H](C)[C@H](OCC#Cc2cncnc2)[C@@H](C)C(=O)O[C@H](CC)[C@@]2(C)OC(=O)O[C@@H]2[C@H]1C,4 µg/mL,128 µg/mL,256 µg/mL,256 µg/mL,64 µg/mL,4 µg/mL,64 µg/mL,64 µg/mL,256 µg/mL,4 µg/mL,–,–,–,–,–,–,–
